Measurements: paper PMC6944222 (Toxicological Sciences, 2019)

Experiments:
[1] = system: expressed human CYP and CES enzymes; format: in vitro ADME; details: for total in vivo CLint estimated with expressed enzymes: expressed enzyme-based IVIVE; for metabolism profile (enzymes responsible): human hepatic CYP and CES enzymes
[2] = IVIVE of total hepatic intrinsic clearance; format: in vitro ADME, human; details: for Hepatic CLint_vivo: model estimated; for total CLint_vivo estimated with HLMs and cytosol (subcellular fraction): subcellular fraction-based IVIVE
Method in brief: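 Pooled human liver microsomes and cytosol from 150 adults (75 male, 75 female). […] In vitro CLint was scaled to the in vivo hepatic value using microsomal or cytosolic protein content and liver weight. Enzyme ontogeny was expressed as a fraction of adult expression.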

[3] = ref Willemin et al. (2015); cited from earlier work
[4] = stated as known, no reference given; cited from earlier work

| SMILES | total in vivo CLint estimated with expressed enzymes [1] | metabolism profile (enzymes responsible) [1] | Hepatic CLint_vivo ([2]; person five) | Hepatic CLint_vivo ([2]; person four) | Hepatic CLint_vivo ([2]; person one) | Hepatic CLint_vivo ([2]; person six) | Hepatic CLint_vivo ([2]; person three) | Hepatic CLint_vivo ([2]; person two) | in vivo CLint in cryopreserved hepatocytes [3] | log Kow [4] | contribution of CES enzymes to human hepatic metabolism ([1]; IVIVE of expressed enzyme data) | total CLint_vivo estimated with HLMs and cytosol (subcellular fraction) [2] |
| --- | --- | --- | --- | --- | --- | --- | --- | --- | --- | --- | --- | --- |
| Cc1c(COC(=O)[C@@H]2[C@H](/C=C(\Cl)C(F)(F)F)C2(C)C)cccc1-c1ccccc1 (racemic) [Bifenthrin, bifenthrin] | 145 l/h/kg liver | metabolized only by CYP enzymes | 58 L/h | 36 L/h | 10 L/h | 67 L/h | 16 L/h | 5 L/h | – | – | – | – |
| CC1(C)[C@H](C(=O)OCc2cccc(Oc3ccccc3)c2)[C@@H]1C=C(Cl)Cl [CPM, cis-permethrin] | 70,481 l/h/kg liver | metabolized by CYP and CES enzymes | 186 L/h | 115 L/h | 34 L/h | 217 L/h | 51 L/h | 20 L/h | 60 l/h/kg liver | 6.1 | more than 70% | 6,68 l/h/kg liver |
| CC1(C)[C@H](C(=O)O[C@H](C#N)c2cccc(Oc3ccccc3)c2)[C@@H]1C=C(Br)Br [DLM, deltamethrin] | 36,782 l/h/kg liver | – | 2066 L/h | 1282 L/h | 375 L/h | 2417 L/h | 565 L/h | 224 L/h | – | 4.61 | – | 7,418 l/h/kg liver |
